# PLC-beta3 inh – blocks human PLC-beta3 enzyme activity | Q01970 | Purified PLC-beta3, fluorogenic substrate, fluorescence | inhibition, % at 12.2 µM | 370,000 compounds, 0.18% hits | AID 720704; in the data active = inhibition above about 11%;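 also: 0% = median of compound wells on plate and 100% = full blocker control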
# ADAM17 inh – inhibitors of human ADAM17. P78536. 370,000 compounds, 0.83% hits. recombinant ADAM17, EDANS/DABCYL FRET peptide cleavage. AID 720648. inhibition, % at 6.95 µM;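 active = inhibition above the mean of compounds lying between control limits plus 3 SD, set per campaign, cut at about 8.5% in these data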;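 also: 0% = DMSO-only wells as the low control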
# Tn6 DDE FP – inhibitors of Tn6 peptide binding to human fibrin DD(E); P02675; Fibrin DD(E) TRITC-Tn6 fluorescence polarization displacement; inhibition, % at 8.3 µM; 370,000 compounds, 0.21% hits; AID 720509;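 active = inhibition above a per-campaign cutoff: mean of compounds within control limits plus 3 SD, cut at about 15% in these data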;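 also: 0% = median of all compound wells on the plate and 100% = blocking peptide control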
# DDE Tn7 FP inh – disrupts Tn7 cyclic peptide binding to fibrin D-Dimer-E complex; 370,000 compounds, 0.13% hits; FP displacement of FITC-Tn7 peptide from fibrin DD(E); 0% = median of compound wells per plate; P02675; inhibition, % at 8.3 µM;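 active = inhibition above the mean of compounds falling within the control limits plus 3 SD of them, cut at about 14% in these data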;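 also: 0% = plate median of compound wells and 100% = 10 µM Aha-Tn7 peptide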
#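 Measure: % inhibition scaled between sample-field median and high-control FP; Test system: human fibrin DD(E); Quantity: 2 µM final DD(E) protein; Doses: one dose, 8.3 µM nominal; Schedule: compound with protein 10 min, then 3 h after probe, room temperature; Detection: fluorescence polarization; Medium: Tris buffer with calcium and detergent, pH 7.8.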
# ADAM10 inh – ADAM10 inhibition, QFRET primary screen; recombinant ADAM10, EDANS/DABCYL FRET peptide cleavage, 3 h; O14672; AID 720582; 370,000 compounds, 0.62% hits; inhibition, % at 7 µM;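 active = inhibition above a per-campaign cutoff equal to the mean of compounds falling between control-based bounds plus 3 SD, cut at about 20% in these data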;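 also: 0% = DMSO wells while the 100% control is not disclosed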
# PLCg1 inh – PLC-gamma1 (human) inhibition, primary screen; purified PLC-gamma1, fluorogenic substrate, fluorescence; inhibition, % at 12.2 µM; P19174; 370,000 compounds, 0.84% hits; in the data active = inhibition above about 9.5%
# Target sequence (P19174 whole entry, looked up): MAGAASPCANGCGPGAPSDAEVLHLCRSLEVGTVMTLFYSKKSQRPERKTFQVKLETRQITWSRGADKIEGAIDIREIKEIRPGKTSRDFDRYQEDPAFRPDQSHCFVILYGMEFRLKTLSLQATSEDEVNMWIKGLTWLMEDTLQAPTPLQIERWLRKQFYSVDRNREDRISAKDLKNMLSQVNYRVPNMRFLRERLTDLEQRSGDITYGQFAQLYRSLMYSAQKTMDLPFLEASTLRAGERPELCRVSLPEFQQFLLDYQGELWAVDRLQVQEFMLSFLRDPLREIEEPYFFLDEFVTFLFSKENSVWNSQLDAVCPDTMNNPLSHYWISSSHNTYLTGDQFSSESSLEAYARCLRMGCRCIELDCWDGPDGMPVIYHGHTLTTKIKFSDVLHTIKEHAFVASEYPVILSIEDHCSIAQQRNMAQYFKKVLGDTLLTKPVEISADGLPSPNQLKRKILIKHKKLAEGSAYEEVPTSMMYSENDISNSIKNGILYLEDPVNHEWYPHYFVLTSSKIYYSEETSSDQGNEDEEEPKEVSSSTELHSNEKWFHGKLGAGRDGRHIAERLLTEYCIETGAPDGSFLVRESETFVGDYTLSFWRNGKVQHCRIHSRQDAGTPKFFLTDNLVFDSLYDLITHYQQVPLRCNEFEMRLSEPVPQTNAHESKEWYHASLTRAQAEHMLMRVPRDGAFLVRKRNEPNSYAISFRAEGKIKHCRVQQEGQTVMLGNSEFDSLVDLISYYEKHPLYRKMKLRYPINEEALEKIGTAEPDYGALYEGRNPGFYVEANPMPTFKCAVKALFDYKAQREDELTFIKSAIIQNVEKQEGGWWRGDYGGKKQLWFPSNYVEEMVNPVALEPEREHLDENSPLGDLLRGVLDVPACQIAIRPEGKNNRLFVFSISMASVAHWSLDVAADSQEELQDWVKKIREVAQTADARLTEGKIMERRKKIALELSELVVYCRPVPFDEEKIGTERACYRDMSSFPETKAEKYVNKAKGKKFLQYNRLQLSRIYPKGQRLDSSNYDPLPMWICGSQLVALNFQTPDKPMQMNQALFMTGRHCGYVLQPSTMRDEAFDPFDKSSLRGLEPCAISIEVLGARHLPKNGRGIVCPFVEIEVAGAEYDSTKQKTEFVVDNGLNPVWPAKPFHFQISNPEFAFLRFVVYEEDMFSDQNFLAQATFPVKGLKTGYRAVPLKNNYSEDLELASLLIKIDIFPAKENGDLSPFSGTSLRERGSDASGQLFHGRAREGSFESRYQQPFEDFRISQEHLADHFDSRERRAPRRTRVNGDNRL
# ADAM10 counter – ADAM10 inhibition, counter-screen for ADAM17 exosite hits | shares compounds with ADAM17 inh | recombinant ADAM10, EDANS/DABCYL FRET peptide cleavage, 3 h | inhibition, % at 6.95 µM | 2,900 compounds, 47% hits;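 active = mean inhibition over the triplicate runs exceeds the activity threshold set in the earlier primary screen, cut at about 20% in these data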;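 also: 0% = DMSO wells and 100% = marimastat wells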
# ADAM17 confirm – human ADAM17 inhibition, confirmation; shares compounds with ADAM17 inh; AID 743257; 2,900 compounds, 65% hits; inhibition, % at 6.95 µM; recombinant ADAM17, EDANS/DABCYL QFRET peptide cleavage;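 active = mean inhibition across replicates above the hit cutoff set in the primary screen, cut at about 8.5% in these data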;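 also: 0% = DMSO wells and 100% = marimastat wells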
# Active calls of the source: *; . = no result shown. Most compounds without a hit are left out; they make up all but 2.3% or so of the library.
SMILES,PLC-beta3 inh,ADAM17 inh,Tn6 DDE FP,DDE Tn7 FP inh,ADAM10 inh,PLCg1 inh,ADAM10 counter,ADAM17 confirm
COc1ccc(Cl)cc1NC(=S)NCc1ccccn1,1,8.7*,-2,-2,8,-6,-4,-1
COc1ccc(NC(=O)c2nc(C)c(C3(C)CC(c4cccnc4)=NO3)s2)cc1 (centres undefined),-7,11*,-7,-4,11,-1,18,10*
C[C@@H]1OCN(C)[C@H]2C[C@H]3c4[nH]c5cccc(-c6cccc(F)c6)c5c4CCN3C(=O)[C@@H]12,-37,-26,3,4,-80,-25,.,.
Brc1ccc(Nc2nc(-c3cccnc3)cs2)cc1,-6,-1,-5,3,8,0,.,.
Cc1ccc(S(=O)(=O)Nc2ccccc2CNc2ccccn2)cc1,-1,8.8*,1,-2,14,1,18,10*
CC(OC(=O)c1cc(S(=O)(=O)Nc2ccc(F)cc2)ccc1Cl)C(=O)Nc1ccc2c(c1)OCCO2 (centres undefined),-2,9.8*,-6,-7,12,0,12,8
CCOC(=O)Cc1nc(N2CCCN(C(C)=O)CC2)c2c(C)c(C(=O)OCC)sc2n1,-25,-7,-2,-7,-40,-20,.,.
O=C1NC(=O)C(Cc2ccc(Cl)cc2)(c2ccccc2)N1 (centres undefined),1,40*,12,6,7,1,13,65*
COc1ccc(O)c(/C=N/NC(=O)c2ccc(CSc3nc(C)cc(C)n3)cc2)c1,-42,14*,-15,-8,19,-31,10,9.5*
O=S(=O)(CC1NCc2ccccc21)NC1CCCC1 (centres undefined),-4,-4,-10,1,-6,-3,.,.
CC(Oc1ccc(Cl)cc1Cl)c1ccnc(N)n1 (centres undefined),3,9.2*,-15,1,16,4,2,3
CCOc1cc(/C=N/NC(=O)C(=O)N/N=C/c2ccc(O)c(OCC)c2)ccc1O,-25,-6,3,-2,-3,-14,.,.
C=CC[n+]1c(-c2ccc(Cl)cc2Cl)csc1Nc1c(C)n(C)n(-c2ccccc2)c1=O,-3,-1,4,-1,2,-2,.,.
COc1cc(CNC(=O)c2cccc(COc3ccc(Cl)cc3)c2)cc(OC)c1,2,8.7*,-3,2,17,-1,24*,11*
CC(=O)NNC(=O)CC(=O)Nc1nc(C23CC4CC(CC(C4)C2)C3)cs1,0,8.9*,0,-13,4,5,-12,0
COc1ccc2nc(NC(=S)N(C)C)sc2c1,9,13*,-4,4,6,15*,-10,1
Cc1cccc(Nc2ncccc2C(=O)NCc2cccs2)c1C,4,10*,-2,-6,16,4,27*,15*
Clc1ccccc1C(c1nnnn1Cc1ccco1)N1CCN(Cc2ccco2)CC1 (centres undefined),-5,9.2*,-4,-5,13,1,-15,-1
CC1(C)Cc2cccc(C(=O)NCc3ccco3)c2O1,-9,-3,-6,1,-10,2,.,.
C=CC[C@H](CC(=O)NCCO)C(=O)N[C@@H](COC(=O)[C@H](CC=C)CC(=O)OC(C)(C)C)Cc1c[nH]c2ccccc12,2,-2,-5,3,2,1,.,.
CC(C)(C)c1ccc(S(=O)(=O)NCCc2ccncc2)cc1,3,-4,7,-2,0,-20,.,.
COc1cccc(NC(=O)CSc2nncn2N)c1,8,9.7*,-2,-4,11,8,9,9

# Compound activity deposited in PubChem by The Scripps Research Institute Molecular Screening Center.
